Laboratory results as given in ChEMBL document CHEMBL4266019, “Discovery and Structure-Activity-Relationship Study of N-Alkyl-5-hydroxypyrimidinone Carboxamides as Novel Antitubercular Agents Targeting Decaprenylphosphoryl-β-d-ribose 2'-Oxidase” (J Med Chem, 2018).
Positions count from the first letter of the chain named. ≈ marks a conversion by molar mass, not a printed value. Calls of active or inactive are those of the source. No cut-off for these calls is given here.

How the values were obtained:
[1] = test system: T1, Decaprenylphosphoryl-beta-D-ribose oxidase (Mycobacterium tuberculosis (strain ATCC 25618 / H37Rv)), P9WJF1 [N364S]; test: Inhibition of DprE1 N364S mutant in Mycobacterium tuberculosis H37Rv assessed as bacterial growth inhibition after 4 weeks
T1 sequence (whole entry): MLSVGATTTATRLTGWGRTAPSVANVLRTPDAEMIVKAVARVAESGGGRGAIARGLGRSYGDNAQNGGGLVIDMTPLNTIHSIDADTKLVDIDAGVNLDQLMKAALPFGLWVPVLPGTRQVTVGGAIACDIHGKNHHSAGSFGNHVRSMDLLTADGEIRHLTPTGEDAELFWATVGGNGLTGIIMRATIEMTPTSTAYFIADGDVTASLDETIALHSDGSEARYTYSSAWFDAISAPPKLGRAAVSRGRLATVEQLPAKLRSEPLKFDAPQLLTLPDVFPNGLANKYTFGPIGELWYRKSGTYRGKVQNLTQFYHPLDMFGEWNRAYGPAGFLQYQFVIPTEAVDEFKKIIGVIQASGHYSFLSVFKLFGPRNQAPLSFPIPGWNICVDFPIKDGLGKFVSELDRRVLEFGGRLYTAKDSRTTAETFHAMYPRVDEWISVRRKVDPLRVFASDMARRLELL

[2] = test system: T2, Decaprenylphosphoryl-beta-D-ribose oxidase (Mycobacterium tuberculosis (strain ATCC 25618 / H37Rv)), P9WJF1 [Y314H]; test: Inhibition of DprE1 Y314H mutant in Mycobacterium tuberculosis H37Rv assessed as bacterial growth inhibition after 4 weeks
T2 sequence (whole entry): T1 sequence (whole entry) with Y314H, S364N
How it was run: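 Resistant mutants were selected by plating 10^7–10^9 H37Rv cells on 7H11/OADC containing 2×, 5× or 10× MIC, with drug-free plates for counts, at 37 °C for 4 weeks. Colonies from 10× MIC were regrown in 7H9/ADC and MIC-tested. Genomes were sequenced after CTAB DNA isolation.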

[3] = test system: Mycobacterium tuberculosis H37Rv; test: Ratio of MIC for inhibition of DprE1 Y314H mutant-mediated growth of Mycobacterium tuberculosis H37Rv to MIC for inhibition of DprE1-mediated growth of Mycobacterium tuberculosis H37Rv
How it was run: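 Resistant mutants were selected by plating 10^7, 10^8 and 10^9 H37Rv cells on 7H11/OADC agar containing 2×, 5× and 10× MIC of the hit compound, then incubating at 37 °C for 4 weeks. Colonies from 10× MIC plates were grown in 7H9/ADC and MIC-tested against the parental strain. Whole-genome sequencing found the DprE1 Y314H mutation.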

[4] = test system: T3, Decaprenylphosphoryl-beta-D-ribose oxidase (Mycobacterium tuberculosis (strain ATCC 25618 / H37Rv)), P9WJF1 [P116S]; test: Inhibition of DprE1 P116S mutant in Mycobacterium tuberculosis H37Rv assessed as bacterial growth inhibition after 4 weeks
T3 sequence (whole entry): T1 sequence (whole entry) with P116S, S364N

[5] = test system: T4, Decaprenylphosphoryl-beta-D-ribose oxidase (Mycobacterium tuberculosis (strain ATCC 25618 / H37Rv)), P9WJF1 [Y314C]; test: Inhibition of DprE1 Y314C mutant in Mycobacterium tuberculosis H37Rv assessed as bacterial growth inhibition after 4 weeks
T4 sequence (whole entry): T1 sequence (whole entry) with Y314C, S364N

[6] = test system: Mycobacterium tuberculosis; test: Antitubercular activity against Mycobacterium tuberculosis H37Rv harboring dprE1-dprE2 mutant after 10 days in absence of anhydrotetracycline; format: functional, organism-based
How it was run: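 DprE12–TetON1 strain (H37Rv with integrated attL5 plasmid constitutively expressing dprE1, dprE2, aftA, embC) washed and diluted to OD580nm 0.01 in drug-free 7H9-based medium. Half received anhydrotetracycline 500 ng/mL. Tested against 14-point 2-fold dilutions, 1% DMSO final, at 37 °C, 5% CO2. OD580nm read at day 10. BTZ043 and TCA1 served as positive controls.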

Cn1c(Cc2ccccc2C(F)(F)F)nc(C(=O)NCc2ccccc2)c(O)c1=O
MIC [1]: 2.34 µM (≈ 0.977 µg/mL)
MIC [2]: > 50 µM
Ratio [3]: > 16
MIC [4]: 18.8 µM (≈ 7.85 µg/mL)
MIC [5]: 25 µM (≈ 10.4 µg/mL)

CC(NC(=O)c1nc(Cc2ccccc2C(F)(F)F)n(C)c(=O)c1O)c1ccccc1 (centres undefined)
Activity [6]: inactive

CCOC(=O)NC(=O)c1ccsc1NC(=O)c1nc2ccccc2s1
Activity [6]: Active

CC[C@@H](CO)NCCN[C@@H](CC)CO
Activity [6]: Active

C[C@H]1COC2(CCN(c3nc(=O)c4cc(C(F)(F)F)cc([N+](=O)[O-])c4s3)CC2)O1
Activity [6]: Active
